Sampled rows, rich in hits. Any-hit rate of the full collection: about 4.7%.
RGS4 block: inhibitors of human RGS4 | HEK293 M3R/RGS4 inducible, Fluo-4 calcium flux; active compounds read high; triggered by carbachol at its EC20 | AID 463165 | B-score at 10 µM | P49798 | hit rate 0.45% among 310,000;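 active means B-score, a plate-corrected calcium signal, over three deviations above library mean, with baseline fluorescence within five deviations of library mean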;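 further: RGS4 expression induced by doxycycline in cells with stable M3 receptor; B-score is computed from the integrated fluorescence ratio over baseline after carbachol; higher B-score means a larger calcium signal and so more RGS4 inhibition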
MrgX1 allo act: human MrgX1 positive allosteric modulation, primary screen; Q96LB2; B-score at 10 µM; MrgX1-HEK293, Fluo-4 calcium flux, FDSS; active compounds read high; AID 588675; hit rate 0.63% among 310,000;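 active means plate-corrected calcium response at least 3 library SD above typical, normal starting fluorescence, not activating the receptor alone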;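 further: compound read alongside a low EC10 to EC30 dose of BAM8-22 agonist; peak minus trough fluorescence over baseline measured at the second addition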
Target sequence (Q96LB2 whole entry, looked up): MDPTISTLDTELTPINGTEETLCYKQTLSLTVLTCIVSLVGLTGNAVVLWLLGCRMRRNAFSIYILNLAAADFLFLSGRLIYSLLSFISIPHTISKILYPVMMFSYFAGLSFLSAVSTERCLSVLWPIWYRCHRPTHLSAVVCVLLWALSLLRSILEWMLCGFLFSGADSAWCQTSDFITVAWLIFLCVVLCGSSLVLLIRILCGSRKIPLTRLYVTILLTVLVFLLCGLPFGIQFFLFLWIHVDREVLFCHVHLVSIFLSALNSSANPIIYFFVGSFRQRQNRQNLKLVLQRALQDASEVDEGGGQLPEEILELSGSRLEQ
RGS4 act: potentiators or activators of RGS4 | B-score at 10 µM | hit rate 0.92% among 310,000 | HEK293 M3R/inducible RGS4, carbachol calcium flux Fluo4; active compounds read low | AID 463111;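 active means B-score of the integrated calcium signal more than 4 SD below the library mean, with starting fluorescence not abnormally high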;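 further: negative B-score means reduced calcium response which marks RGS4 activation or potentiation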
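Assay system: Inducible-RGS4 HEK293 cells carrying M3 receptor | Schedule: Compound preincubation 20 min at room temperature before agonist | Signal: Kinetic calcium fluorescence imaging with Fluo4-AM dye, 2 µM | Read-out basis: B score from integrated fluorescence ratio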
KCC2 mod: KCC2 (human) Cl- transport modulation; AID 1456; B-score of Tl+ flux slope (higher = more flux/activation; lower = inhibition) at 10 µM; hit rate 2.2% among 190,000; KCC2 cells, thallium flux FluoZin-2 fluorescence;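 active means thallium flux slope and its plate-corrected score both differing from the plate sample mean at a set confidence after two filtering rounds, in either direction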;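 further: slope of fluorescence scaled to starting intensity during 10 to 20 s after thallium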
MrgX1 antagonist: human MrgX1 receptor antagonism, primary screen; MRGX1-HEK293 calcium flux, Fluo-4, BAM8-22 antagonism; active compounds read low; hit rate 1.3% among 310,000; Q96LB2; AID 588676; B-score at 10 µM;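 active means calcium-response B-score plate-corrected more than 3 library SD below zero, starting fluorescence within 5 deviations, no agonist response on first addition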;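 further: peak minus trough fluorescence over baseline after final BAM8-22 challenge near maximal dose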
MrgX1 ag: human MrgX1 receptor agonism, primary screen; Q96LB2; MrgX1-HEK293 cells, Fluo-4 calcium fluorescence, agonist mode; active compounds read high; B-score at 10 µM; hit rate 0.44% among 310,000;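 active means calcium response B-score plate-corrected fluorescence ratio at least 3 library SD, with starting fluorescence B-score inside 5 SD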
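Material: MrgX1-expressing HEK293 cells; input: 15,000 cells per well; doses: test compound given as first of three sequential additions; schedule: overnight plating before 1 h dye loading; technique: Fluo-4 NW calcium-flux fluorescence, kinetic read; evaluation: baseline-normalised fluorescence change ratio, B-scored; control set: plate-wise positive and negative controls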
Hits are given with their value; – = inactive; · = no result shown; ! = not confirmed by another sample.

SMILES	RGS4 block	MrgX1 allo act	RGS4 act	KCC2 mod	MrgX1 antagonist	MrgX1 ag
O=C(CC12CC3CC(CC(C3)C1)C2)Nc1c(F)cccc1F	–	–	–	·	–	–
COc1ccccc1-n1c(-c2ccccc2)c[n+]2c1CCc1ccccc1-2	–	–	-7.94!	–	–	–
O=C(CCN1CCOCC1)NNC(=O)Nc1cccc([N+](=O)[O-])c1	–	–	–	·	–	–
O=C(Nc1ccccc1-c1nnc(SCc2ccccc2)o1)c1ccccc1	–	–	-7.4	·	–	–
OC(C#CCCN1CCCCC1)(c1ccccc1)c1ccccc1	–	–	–	–	–	–
O=C(Nc1scc(-c2ccccc2)c1C(=O)O)c1ccco1	–	–	–	–	–	–
Cc1ccc(S(=O)(=O)N(CC(=O)Nc2ccccc2C(=O)O)c2ccccc2C)cc1	–	–	–	–	–	–
O=C1CCCCC1C(Nc1ccc(Br)cc1)c1ccccc1 (centres undefined)	–	–	-7.5	–	–	–
NC(=O)c1ccc2c(=O)c(O)c(-c3cc(Cl)c(N)c(Cl)c3)[nH]c2c1	–	–	–	·	–	–
N=C1/C(=C/c2cccs2)C(=O)N=C2SN=C(SCc3ccccc3)N12	–	–	–	32	–	–
CNC(=S)N1N=C(c2ccc(Br)cc2)CC1c1ccc(Br)cc1 (centres undefined)	–	–	–	–	–	–
Cc1ccc(-n2nc3c(=O)n(C(C)C(=O)NCCc4cccs4)nc(C)c3c2C)cc1 (centres undefined)	–	–	–	·	–	–
CC1=CC(=C(C#N)c2nc3ccccc3s2)C=C(C)N1Cc1ccco1	–	–	-7.6	·	–	–
CC(C)(C)OC(=O)N1CCC(c2c(C(=O)NCC3CCN(C4CCCC4)C3)cnn2-c2cccc(Cl)c2)CC1 (centres undefined)	–	–	–	·	–	–
CCN(CC)c1ccc(/C=C2\C(=N)N3N=C(CC(=O)N4CCOCC4)SC3=NC2=O)cc1	–	–	–	·	–	28.3
CCOC(=O)CC(=O)c1sc2c(c1N)c(=O)[nH]c(=O)n2-c1ccc(OC)cc1	–	–	–	·	–	–
N#C/C(=C\c1c(Cl)cccc1Cl)c1nc2ccccc2[nH]1	–	8.7	–	–	–	–
NC(=O)Cn1c(=O)n(Cc2ccccc2)c(=O)c2cccnc21	–	–	–	·	–	–
COc1cc(/C=C(\C#N)c2nc3ccccc3[nH]2)cc(OC)c1O	–	–	–	·	–	44
O=C(CCNS(=O)(=O)c1ccccc1)N1CCCCCCC1	–	–	–	·	–	–
CCN(CC(=O)Nc1ccccc1C(F)(F)F)C(=O)/C=C/c1ccc(Cl)c([N+](=O)[O-])c1	–	–	–	·	–	–
Cc1ccc(C(=O)N/N=C\c2sccc2C)cn1	–	–	–	·	-7.78	–
COC1(OC)C(/C=C/c2ccc(Cl)cc2)C(C#N)(C#N)C1(OC)OC (centres undefined)	–	8.51	–	–	–	–
NC(=O)c1sc(=S)n2c1[nH]c(=O)c1sccc12	–	16.5	–	–	–	–
COc1ccc(Cl)cc1NC(=O)C[n+]1cccc(C)c1	–	–	–	·	–	–
SMILES	RGS4 block	MrgX1 allo act	RGS4 act	KCC2 mod	MrgX1 antagonist	MrgX1 ag
CC(=O)c1ccc(N(CC(=O)NCCc2ccccc2)C(=O)c2csnn2)cc1	–	–	–	·	–	–
CN(C)NC(=S)Nc1ccc(Cl)cc1	–	–	–	–	-6.02	–
CC1CC(C)CN(CCCNC(=O)CCC(=O)N2CC(C)Oc3ccccc32)C1 (centres undefined)	–	–	–	·	–	–
O=C(c1cc(-c2ccccc2)nc2ccccc12)N1CCOCC1	–	–	–	·	–	–
Cc1c(C(=O)Nc2ccccc2F)sc2ncn(CC(=O)N3CCCCC3)c(=O)c12	–	–	–	·	–	–
CSc1ccc(/C=C2\C(=N)N3N=C(CC(=O)N4CCOCC4)SC3=NC2=O)cc1	–	11.1	–	·	–	–
CN(C)CC/C=C1/c2cc(F)ccc2Sc2ccc(Cl)cc21	–	–	-10	·	–	–
CN(C)CCOC1c2ccccc2C=Cc2ccccc21	–	–	-7.1	·	–	–
COc1ccc2nc(NC(=O)/C=C/c3ccc4c(c3)OCO4)sc2c1	–	–	–	–	-6.3	–
Cc1occc1C(=O)NC(C)C1CCCO1 (centres undefined)	–	–	–	–	-9.28	–

Screening results from PubChem BioAssay.
